Reference: ChEMBL document CHEMBL1123165, “A quantitative structure-activity relationship and molecular graphics analysis of hydrophobic effects in the interactions of inhibitors with alcohol dehydrogenase” (J Med Chem, 1986)

Key:
[1] = Partition coefficient (logP); type: physicochemical; settings: octanol/water
[2] = target: Alcohol dehydrogenase (Equus caballus, UniProt P00327+P00328); assay: Inhibitory activity against horse liver alcohol dehydrogenase (ADH)
Summary of the method: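 Horse liver ADH crystalline suspension, pelleted (12000g, 3 min) to remove ethanol, redissolved in 0.1 M potassium phosphate pH 7.0, diluted 1:10; 0.004 unit per assay. Reaction started with 5 or 10 mM ethanol, NADH read at 340 nm.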

| Compound | logP [1] | Log 1/Ki [2] |
| --- | --- | --- |
| c1cn[nH]c1 [PYRAZOLE] | 0.26 | 5.73 |
| NC(=O)Cc1ccc(F)cc1 | 0.59 | 4.19 |
| C/C=C(\C)C(N)=O | -0.21 | 3.15 |
| CCCc1cn[nH]c1 | 1.96 | 7.65 |
| CCCCCCc1cn[nH]c1 | 3.46 | 8.88 |
| C=CC(N)=O [ACRYLAMIDE] | -1.01 | 2.11 |
| C=C(C)C(N)=O | -0.71 | 3.02 |
| NC(=O)C(F)(F)F [TRIFLUOROACETAMIDE] | -0.11 | 1.33 |
| NC(=O)CF [MONOFLUOROACETAMIDE] | -1.03 | 1.41 |
| NC(=O)CBr |  | 2.24 |
| CC(C)(C)C(N)=O [PIVALAMIDE] | 0.15 | 2.46 |
| C/C=C/C(N)=O | -0.51 | 2.89 |
| CCC(CC)C(N)=O | 0.53 | 3.41 |
| NC(=O)C(Br)Br | 0.18 | 2.49 |
| NC(=O)C(Cl)(Cl)Cl | 0.79 | 2.07 |
| CC(C)C(N)=O [ISOBUTYRAMIDE] | -0.39 | 3.77 |
| Cc1cn[nH]c1 [FOMEPIZOLE] | 0.96 | 6.85 |
| NC(=O)C(F)F | -0.76 | 1.12 |
| NC(=O)C(Cl)Cl | -0.03 | 2.19 |
| NC(=O)CCl | -0.59 | 2.12 |
| NC(=O)CI [IODOACETAMIDE] | 0.15 | 2.72 |
| CCCCCc1cn[nH]c1 | 2.96 | 8.6 |

Second part, the molecule after the results:

| logP [1] | Log 1/Ki [2] | Compound |
| --- | --- | --- |
|  | 7.52 | CCCCCOc1ccc(CNC=O)cc1 |
| 2.04 | 5.15 | CCCCOc1ccc(CC(N)=O)cc1 |
|  | 7.58 | CCCCCCc1ccc(CNC=O)cc1 |
| 2.38 | 5.22 | CC(C)CCOc1ccc(CC(N)=O)cc1 |
| 1.16 | 4.7 | NC(=O)Cc1ccc(Cl)cc1 |
| 3.42 | 6 | NC(=O)Cc1ccc(OCC2CCCCC2)cc1 |
| 0.43 | 4.15 | COc1ccc(CC(N)=O)cc1 |
|  | 7.82 | O=CNCc1ccc(OCc2ccccc2)cc1 |
| 1.3 | 4.1 | CC(C)Oc1ccc(CC(N)=O)cc1 |
| 1.5 | 4.6 | CCCOc1ccc(CC(N)=O)cc1 |
|  | 5.75 | O=CNCc1ccc(O)cc1 |
| 1.31 | 4.7 | NC(=O)Cc1ccc(Br)cc1 |
| 2.97 | 5.7 | NC(=O)Cc1ccc(OCc2ccc(Br)cc2)cc1 |
| 0.83 | 4.1 | CCOc1ccc(CC(N)=O)cc1 |
| 2.11 | 5.7 | NC(=O)Cc1ccc(OCc2ccccc2)cc1 |
|  | 7.4 | CCCCOc1ccc(CNC=O)cc1 |
| 1.57 | 5.1 | NC(=O)Cc1ccc(I)cc1 |
| 2.58 | 5.92 | CCCCCOc1ccc(CC(N)=O)cc1 |
